Screening data from PubChem BioAssay.
Shown are actives, neighbours in structure and some others; about 5% of the full set was active somewhere.
T cruzi repl: T. cruzi replication inhibition. T. cruzi beta-gal in NIH3T3, luminescence, 90 h. 300,000 tested, 1.4% active. inhibition, % (no concentration beside the values). AID 1885;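 active = mean inhibition across valid replicates above about 55%, limit read from the data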;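 note: signal also drops with host cell toxicity which is not excluded here; higher percent means less beta-gal luminescence so fewer parasites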
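assay system = mouse NIH/3T3 fibroblasts infected with β-gal-expressing T. cruzi Tulahuen C4 | input = 5,000 NIH/3T3 host cells per well | buffer or medium = DMEM plus 2% FBS | timing = 3 h host attachment, then at least 90 h co-culture | measured by = GalScreen luminescence, 60 min | evaluation = luminescence reflecting intracellular parasite burden, expressed as percent inhibition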
Mdm2-MdmX inh: disrupts the human Mdm2-MdmX interaction; inhibition, % at 8 µM; O15151+Q00987; 330,000 tested, 3% active; SaOS-2 split-luciferase Mdm2/MdmX complementation, luminescence;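 active = inhibition of at least 50% at 8 µM in the primary screen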
Target sequence (O15151 whole entry, looked up): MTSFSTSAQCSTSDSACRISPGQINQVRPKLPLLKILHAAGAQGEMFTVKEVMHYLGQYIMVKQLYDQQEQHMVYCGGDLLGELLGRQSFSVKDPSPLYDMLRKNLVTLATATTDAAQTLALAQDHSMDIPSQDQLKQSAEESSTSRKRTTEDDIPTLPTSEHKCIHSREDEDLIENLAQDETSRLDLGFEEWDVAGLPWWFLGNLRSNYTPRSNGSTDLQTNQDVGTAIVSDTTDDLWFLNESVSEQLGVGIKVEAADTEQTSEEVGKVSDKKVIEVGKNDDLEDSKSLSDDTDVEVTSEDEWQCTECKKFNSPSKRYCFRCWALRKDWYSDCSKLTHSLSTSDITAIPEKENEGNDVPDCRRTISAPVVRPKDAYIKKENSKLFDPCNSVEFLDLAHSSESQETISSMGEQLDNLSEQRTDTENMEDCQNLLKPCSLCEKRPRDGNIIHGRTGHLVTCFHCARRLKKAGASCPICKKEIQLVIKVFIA
Target sequence (Q00987 whole entry, looked up): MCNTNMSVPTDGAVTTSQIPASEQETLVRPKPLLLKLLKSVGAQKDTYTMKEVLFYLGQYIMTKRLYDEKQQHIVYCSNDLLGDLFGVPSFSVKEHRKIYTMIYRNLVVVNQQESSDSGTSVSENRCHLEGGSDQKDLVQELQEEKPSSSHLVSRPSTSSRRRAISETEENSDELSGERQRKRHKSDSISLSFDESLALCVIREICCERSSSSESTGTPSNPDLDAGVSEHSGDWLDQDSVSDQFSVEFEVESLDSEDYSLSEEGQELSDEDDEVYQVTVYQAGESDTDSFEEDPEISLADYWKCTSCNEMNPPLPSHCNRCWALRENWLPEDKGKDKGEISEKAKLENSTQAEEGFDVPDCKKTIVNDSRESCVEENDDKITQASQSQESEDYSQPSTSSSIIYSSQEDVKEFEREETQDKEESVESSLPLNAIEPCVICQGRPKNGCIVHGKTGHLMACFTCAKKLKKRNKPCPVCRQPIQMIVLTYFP
UPR XBP1 act: activators of adaptive arm of unfolded protein response (XBP1) | CHO-XBP1 luciferase reporter, IRE1-XBP1 UPR activation, luminescence; percent of tunicamycin response, DMSO as zero | activation, % at 20 µM | 330,000 tested, 0.33% active;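 active = versus positive control, 20 µM dose yields 30% or more activation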
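Material: CHO-XBP1 cells stably carrying IRE1-XBP1-driven luciferase reporter | Medium: F12 with 10% serum | Compound dosing: 20 µM single concentration, DMSO 1% | Incubation: Overnight seeding at 37 °C, 6 h compound treatment at 37 °C | Detection: Steady-Glo luminescence read | Read-out basis: % activation of reporter signal versus tunicamycin and DMSO controls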
CSC inhib: blocks cancer stem cells | cancer stem cell-like cells viability, luminescence | inhibition, % at 7.5 µM | 300,000 tested, 1.1% active | AID 2717; in the data active = inhibition above about 75%; tested in HMLE shEcad cells
UPR CHOP act: activators of apoptotic arm of unfolded protein response (CHOP); CHO-CHOP luciferase reporter, UPR activation, luminescence; percent of tunicamycin response over DMSO baseline; activation, % at 10 µM; 330,000 tested, 0.34% active;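 active = at 10 µM dose, activation of 40% or more, normalized to positive control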
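System: CHO-CHOP luciferase reporter cell line | Buffer or medium: F12 medium containing 10% fetal bovine serum | Doses: One dose, 10 µM in 0.5% DMSO | Times: 6 h compound exposure at 37 °C after overnight seeding | Signal: Luciferase luminescence | Read-out: % activation vs tunicamycin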
Beta apoptosis: beta cell apoptosis inhibition; AID 435005; 300,000 tested, 0.8% active; protection from apoptosis, % (test concentration not listed); INS-1E cytokine-induced death, ATP luminescence, 48 h; percent of positive-control rescue, neutral wells zero;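 active = Every replicate reaches about 75%, or at least half do and their mean reaches it too, limit read from the data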;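 note: higher means more ATP so stronger rescue from cytokine killing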
UPR XBP1 confirm: confirmation of adaptive unfolded protein response (XBP1) activators | shares compounds with UPR XBP1 act | CHO-XBP1 IRE1-XBP1 luciferase reporter, luminescence | activation, % at 20 µM | 1,000 tested, 63% active;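 active = reporter signal at least 30% of the positive control's activation in two or more of four replicate wells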
Hits are given with their value; 0 = inactive; ? = inconclusive; - = not tested or not shown; + = active, no number.

SMILES | T cruzi repl | Mdm2-MdmX inh | UPR XBP1 act | CSC inhib | UPR CHOP act | Beta apoptosis | UPR XBP1 confirm
Cc1cccc(NC(=O)c2ccc(N3CCOCC3)c([N+](=O)[O-])c2)n1 | 0 | 0 | 0 | 0 | 0 | 0 | -
N=C1S/C(=C\c2ccc(-c3cccc(Cl)c3)o2)C(=O)N1c1nccs1 | 0 | - | - | 0 | - | 0 | -
CCCCN1C(=O)/C(=C2/Sc3ccc(OC)cc3N2CC)SC1=S | 0 | 0 | 94 | 0 | 0 | - | 49
COc1ccc(NC(=O)c2cc(-c3cc(C)c(C)cc3O)n[nH]2)c(OC)c1 | 0 | 0 | 0 | - | 0 | - | -
CC(C)(C)C1CCc2sc(-c3nnc(CCl)o3)cc2C1 (stereo not drawn) | 0 | 0 | 44 | 0 | 0 | 0 | 0
CCCCN(C(=O)C(C)Oc1ccc(Br)cc1)c1c(N)n(CC(C)C)c(=O)[nH]c1=O (stereo not drawn) | - | 0 | 0 | - | 0 | 0 | -
COc1cccc(CNC(=O)CN2C(=O)COc3ccc(S(=O)(=O)N4CCC(C)CC4)cc32)c1 | 0 | 0 | 0 | 0 | 0 | 0 | -
Nc1nc(Nc2cccc(C(F)(F)F)c2)nc(C(F)(F)F)n1 | 0 | 0 | 34 | 0 | 0 | 0 | 49
O=[N+]([O-])c1ccc(/C=N/n2c(C3CCCCC3)n[nH]c2=S)cc1 | 0 | 0 | 34 | 0 | 0 | - | 0
COc1ccc(Br)cc1-c1nc2c(c(=O)[nH]c(=O)n2Cc2ccccc2)n1C | 0 | 0 | 50.2 | 0 | 0 | 0 | 64.6
COc1ccc2[nH]c3c(c2c1)CCN1C(=O)C(CC(=O)NC/C=C(\C)CCC=C(C)C)C[C@H](C(=O)N2CCOCC2)[C@@]31CCC1CCCC1 (stereo partly drawn) | - | 0 | 47.2 | - | 0 | - | 57.5
COc1ccccc1N1CCN(C2CCCN(C(=O)CCN3CCCCO3)C2)CC1 (stereo not drawn) | 0 | 0 | 0 | 0 | 0 | 0 | -
C#CCn1c(=NC(=O)c2ccc(Cl)s2)sc2cccc(OC)c21 | 0 | 0 | 136.1 | 0 | 0 | 0 | 111.6
COc1cnc(-c2ccccn2)nc1Sc1ccc(Cl)cc1 | 0 | 0 | 31.5 | 0 | 0 | 0 | 0
COc1ccc(C/C(N)=N/OC(=O)C(c2ccccc2)c2ccccc2)cc1OC | 0 | 0 | 0 | 0 | 0 | 0 | -
O=C(COC(=O)CSc1ccc(F)cc1)NCCCc1ccccc1 | 0 | 0 | 44 | 0 | 0 | 0 | 0
CCOC(=O)[C@H]1[C@H]2COc3ccc(Cl)cc3[C@@H]2N2C(=O)CNC(=O)[C@@]12C | - | 0 | 0 | 0 | 0 | 0 | -
CC(C)COC(=O)C1[C@H]2C(=O)N(Cc3cccs3)C[C@]23C=C[C@H]1O3 (stereo partly drawn) | 0 | 0 | 0 | 0 | 0 | 0 | -
CCCCN(CC)S(=O)(=O)c1ccc(C(=O)N=c2sc3cc(NC(C)=O)ccc3n2C)cc1 | 0 | 0 | 137.0 | 0 | 0 | 0 | 106.3
COc1ccc(S(=O)(=O)Nc2ccc(F)cc2)cc1N(C)S(=O)(=O)c1ccc(Cl)cc1 | ? | 0 | 0 | 0 | 0 | 0 | -
O=C(CSCc1ccc(Cl)cc1)Nc1ccc(-c2nnc(-c3ccccc3)o2)cc1 | 0 | 0 | 107 | 0 | 0 | 0 | 72
CC(=O)Nc1ccc(NC(=O)C(C)OC(=O)/C=C/c2cn(-c3ccccc3)nc2-c2cccnc2)cc1 (stereo not drawn) | 0 | 0 | 36 | 0 | 0 | 0 | 0
Cc1ccc(CN2CCC(Oc3cccc(C(=O)NCc4cccnc4)c3)CC2)o1 | 0 | 0 | 0 | 0 | 0 | 0 | -
COc1ccc(Cl)cc1N=Cc1c(O)c2ccccc2oc1=O | 0 | 0 | 42 | 0 | 0 | 0 | 0
CN(C(=O)COC(=O)C1COc2ccccc2O1)C1(C#N)CCCCC1 (stereo not drawn) | - | 0 | 0 | 0 | 0 | 0 | -
SMILES | T cruzi repl | Mdm2-MdmX inh | UPR XBP1 act | CSC inhib | UPR CHOP act | Beta apoptosis | UPR XBP1 confirm
Cc1cccc(NC(=O)c2cc3c(=O)n4ccccc4nc3n(CC(C)C)c2=N)c1 | 0 | 0 | 99 | 0 | 0 | 0 | 0
Cc1cccn2c(=O)c3cc(C(=O)NC4CCCCCC4)sc3nc12 | 0 | 0 | 355 | 0 | 0 | 0 | 97
C=CCN=C1S/C(=C/c2cccc([N+](=O)[O-])c2)C(=O)N1CC=C | 0 | 0 | 33 | 0 | 0 | - | 47
Nc1nc(Cl)cc(NCCc2ccc(O)cc2)n1 | 0 | 0 | 0 | 0 | 0 | 0 | -
Cc1ccc(C)c(NC(=O)C(Sc2ncnc3ccccc23)c2ccccc2)c1 (stereo not drawn) | 0 | 0 | 0 | 0 | 0 | 0 | -
Cc1cc(C)c2c(c1)SC1=NC(c3ccccc3)(C(F)(F)F)NC(=O)N12 (stereo not drawn) | 0 | 0 | 46 | 0 | 0 | 0 | 0
CCn1c(C)nc2cc(C(=O)N/N=C/c3ccccc3)ccc21 | 0 | 0 | 0 | 0 | 0 | 0 | -
Cc1ccc2[nH]c3c(=O)n(CC(=O)N4CC(C)CC(C)C4)ncc3c2c1 (stereo not drawn) | 0 | 0 | 32 | 0 | 0 | 0 | 0
O=C(CSc1cccc[n+]1[O-])NC1CCCCC1 | - | 0 | 0 | 0 | 0 | 0 | -
O=C1Nc2ccccc2/C1=C/c1ccc([N+](=O)[O-])cc1 | 0 | 0 | 75 | 0 | 0 | 0 | 76
Cc1nc2ccccc2c(=O)n1/N=C/c1ccc(O)c(O)c1O | 0 | 0 | 0 | 0 | 0 | 0 | -
CCn1c(CNC(=O)c2cccc(C)c2)nc2ccccc21 | 0 | 0 | 0 | 0 | 0 | 0 | -
CC12CCC(=O)N1C(C(=O)NNC(=O)c1ccc(Br)cc1)CS2 (stereo not drawn) | - | 0 | 0 | - | 0 | 0 | -
N/C(=N\OC(=O)Cc1ccccc1)c1ccc(Br)cc1 | 0 | 0 | 0 | 0 | 0 | - | -
C=C1CCC[C@]2(C)C[C@H]3OC(=O)C(CN4CCOCC4)[C@H]3C[C@@H]12 (stereo partly drawn) | 0 | 0 | 0 | 0 | 0 | 0 | -
CC1(C(=O)CSc2n[nH]c(-c3ccccc3Cl)n2)CCC(=O)O1 (stereo not drawn) | 0 | 0 | 0 | - | 0 | 0 | -
COc1ccc(SCC(=O)c2cc(C)c(OC(=S)N(C)C)c(C)c2)cc1 | 0 | 0 | 0 | 0 | 0 | 0 | -
C=CCOc1ccc(/C=N/N2C(=O)C(CC(=O)Nc3ccc(F)cc3F)SC2=NC)cc1 (stereo not drawn) | 0 | 0 | 51 | 0 | 0 | 0 | 81
Cc1c(C(=O)N(C)C)sc2nc(-c3ccccn3)[nH]c(=O)c12 | 0 | 0 | 0 | 0 | 0 | 0 | -
COc1ccccc1NC(CC(=O)c1ccccc1)C(=O)OCC(=O)c1ccc(C)c(C)c1 (stereo not drawn) | 0 | 0 | 36 | 0 | 0 | 0 | 0
CC1(C)CC(NC(=O)C23CCC(C)(C(=O)C2)C3(C)C)CC(C)(C)N1 (stereo not drawn) | 0 | 0 | 0 | 0 | 0 | 0 | -
O=C(Nc1ccc(Cl)cc1)Nc1cc([N+](=O)[O-])ccc1F | 0 | 0 | 0 | 0 | 0 | 0 | -
